Results from ChEMBL document CHEMBL1208776, “Design, synthesis and evaluation of a novel double pro-drug: INX-08189. A new clinical candidate for hepatitis C virus” (Bioorg Med Chem Lett, 2010).

How the values were obtained:
[1] = test system: Caco-2; test: (§1) Permeability across human Caco-2 cells from apical to basolateral side in human Caco2 cell membrane; format: ADME, cell-based
Method in brief: (§2)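 Caco-2 monolayers were grown for 27 days (resistance 600 ohms/cm²). Apical-to-basal transport was measured as % transported in 80 min, with permeability expressed in cm/s.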

[2] = Cytotoxicity against human HuH7 cells; format: cell-based, Huh-7
[3] = test system: Hepatitis C virus; test: Antiviral activity against HCV genotype 1b in Huh7 cells assessed as inhibition of viral replication by cell-based replicon assay; format: functional, organism-based, Hepacivirus hominis; conditions: Huh-7
[4] = as §1; format: ADME, cell-based; conditions: read-out: permeability; method in brief: as §2
[5] = test system: Carboxypeptidase A; test: Half life in carboxypeptidase A assay
[6] = test system: Hepatocyte; test: Cmax in primary human hepatocytes after 2uM treatment; format: ADME, cell-based
Method in brief: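 Primary human hepatocytes were incubated with 2 µM compound. Intracellular 2′-C-methyl guanosine triphosphate was measured over 48 h and expressed as pmol/10⁶ cells. Cmax and decay half-life were estimated from the time course.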

[7] = human, HuH7 cells, read-out: CC50

Row | Compound | permeability [1] [%] | CC50 [2, 7] [nM] | EC50 [3] [nM] | EC90 [3] [nM] | Papp A→B [4] [×10⁻⁶ cm/s] | CC50 ([2]; Homo sapiens, Huh-7) [nM] | half-life [5] [min] | Cmax_triphosphate [6] [pmol/10^6cells]
1 | C[C@H](NP(=O)(OC[C@H]1O[C@@H](n2cnc3c(=O)[nH]c(N)nc32)[C@](C)(O)[C@@H]1O)Oc1cccc2ccccc12)C(=O)OCC(C)(C)C (stereo partly drawn) | < 0.5 | > 100000 | 72 | 270 | – | – | – | –
2 | COc1nc(N)nc2c1ncn2[C@@H]1O[C@H](COP(=O)(N[C@@H](C)C(=O)OCc2ccccc2)Oc2cccc3ccccc23)[C@@H](O)[C@@]1(C)O (stereo partly drawn) | – | – | 30 | 100 | 4.02 | 12000 | – | –
3 | CCCOC(=O)[C@H](C)NP(=O)(OC[C@H]1O[C@@H](n2cnc3c(OC)nc(N)nc32)[C@](C)(O)[C@@H]1O)Oc1cccc2ccccc12 (stereo partly drawn) | – | – | 30 | 100 | – | 13000 | – | –
4 | COc1nc(N)nc2c1ncn2[C@@H]1O[C@H](COP(=O)(N[C@@H](C)C(=O)OC(C)C)Oc2cccc3ccccc23)[C@@H](O)[C@@]1(C)O (stereo partly drawn) | – | – | 540 | 1700 | – | > 100000 | – | –
5 | COc1nc(N)nc2c1ncn2[C@@H]1O[C@H](COP(=O)(N[C@@H](C)C(=O)OC2CCCCC2)Oc2cccc3ccccc23)[C@@H](O)[C@@]1(C)O (stereo partly drawn) | – | – | 30 | 90 | – | 6000 | – | –
6 | COc1nc(N)nc2c1ncn2[C@@H]1O[C@H](COP(=O)(N[C@@H](C)C(=O)OC2CCCC2)Oc2cccc3ccccc23)[C@@H](O)[C@@]1(C)O (stereo partly drawn) | – | – | 30 | 80 | – | 9000 | – | –
7 | COc1nc(N)nc2c1ncn2[C@@H]1O[C@H](COP(=O)(N[C@@H](C)C(=O)OCCC(C)(C)C)Oc2cccc3ccccc23)[C@@H](O)[C@@]1(C)O (stereo partly drawn) | – | – | 20 | 80 | – | 14000 | – | –
8 | COc1nc(N)nc2c1ncn2[C@@H]1O[C@H](COP(=O)(N[C@H](C)C(=O)OCC(C)(C)C)Oc2cccc3ccccc23)[C@@H](O)[C@@]1(C)O (stereo partly drawn) | – | – | 240 | 580 | – | 51000 | – | –
9 | COc1nc(N)nc2c1ncn2[C@@H]1O[C@H](COP(=O)(N[C@@H](CCSC)C(=O)OCC(C)(C)C)Oc2cccc3ccccc23)[C@@H](O)[C@@]1(C)O (stereo partly drawn) | – | – | 60 | 190 | – | 28000 | – | –
10 | COc1nc(N)nc2c1ncn2[C@@H]1O[C@H](COP(=O)(N[C@@H](CC(C)C)C(=O)OCC(C)(C)C)Oc2cccc3ccccc23)[C@@H](O)[C@@]1(C)O (stereo partly drawn) | – | – | 70 | 230 | – | 14000 | – | –
11 | CC[C@H](C)[C@H](NP(=O)(OC[C@H]1O[C@@H](n2cnc3c(OC)nc(N)nc32)[C@](C)(O)[C@@H]1O)Oc1cccc2ccccc12)C(=O)OCC(C)(C)C (stereo partly drawn) | – | – | 860 | 2530 | – | 18000 | – | –
12 | COc1nc(N)nc2c1ncn2[C@@H]1O[C@H](COP(=O)(N[C@H](C(=O)OCC(C)(C)C)C(C)C)Oc2cccc3ccccc23)[C@@H](O)[C@@]1(C)O (stereo partly drawn) | – | – | 190 | 640 | – | 33000 | – | –
13 | COc1nc(N)nc2c1ncn2[C@@H]1O[C@H](CO[P@@](=O)(N[C@@H](C)C(=O)OCC(C)(C)C)Oc2cccc3ccccc23)[C@@H](O)[C@@]1(C)O | – | – | – | – | – | – | 20 | –
14 | COc1nc(N)nc2c1ncn2[C@@H]1O[C@H](CO[P@](=O)(N[C@@H](C)C(=O)OCC(C)(C)C)Oc2cccc3ccccc23)[C@@H](O)[C@@]1(C)O | – | – | – | – | – | – | 17 | –
15 | COc1nc(N)nc2c1ncn2[C@@H]1O[C@H](CO)[C@@H](O)[C@@]1(C)O [BETA-2'-C-METHYL-6-O-METHYL GUANOSINE] | – | – | 5200 | 21000 | – | > 100000 | – | –
16 | COc1nc(N)nc2c1ncn2[C@@H]1O[C@H](COP(=O)(N[C@@H](C)C(=O)OCC(C)(C)C)Oc2cccc3ccccc23)[C@@H](O)[C@@]1(C)O (stereo partly drawn) [BMS-986094] | 2.7 | 7000 | 10 | 40 | – | – | – | 80
